Test results from ChEMBL document CHEMBL4732066, “SP1-independent inhibition of FOXM1 by modified thiazolidinediones” (Eur J Med Chem, 2021).
Calls of active or inactive are those of the source. The rule behind the calls is not given here.

How the values were obtained:
[1] = Downregulation of FOXM1 expression in human MDA-MB-231 cells at 40 uM after 48 hrs by Western blot analysis relative to control; format: functional
How it was run: (§1)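 MDA-MB-231 cells (RPMI, 10% FBS, 37 °C, 5% CO2) were treated in 6-well plates and lysed in RIPA buffer for 30 min after ice-cold PBS washes. Protein was quantified by Bradford and equal amounts run on 10% SDS-PAGE, then transferred to nitrocellulose and blocked in 10% milk/TBST for 45 min. Primary antibody was used at 1:1000 at 4 °C overnight, secondary for 45 min at RT, with chemiluminescent detection.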

Forkhead box protein M1 = target: T1, Forkhead box protein M1 (Homo sapiens, UniProt Q08050); test: Binding affinity to recombinant FOXM1 DBD (unknown origin) expressed in Escherichia coli BL21 (DE3) assessed as disruption of FOXM1-DNA complex preincubated for 1.5 hrs followed by DNA addition measured after 20 mins by EMSA
T1 sequence (Q08050 whole entry): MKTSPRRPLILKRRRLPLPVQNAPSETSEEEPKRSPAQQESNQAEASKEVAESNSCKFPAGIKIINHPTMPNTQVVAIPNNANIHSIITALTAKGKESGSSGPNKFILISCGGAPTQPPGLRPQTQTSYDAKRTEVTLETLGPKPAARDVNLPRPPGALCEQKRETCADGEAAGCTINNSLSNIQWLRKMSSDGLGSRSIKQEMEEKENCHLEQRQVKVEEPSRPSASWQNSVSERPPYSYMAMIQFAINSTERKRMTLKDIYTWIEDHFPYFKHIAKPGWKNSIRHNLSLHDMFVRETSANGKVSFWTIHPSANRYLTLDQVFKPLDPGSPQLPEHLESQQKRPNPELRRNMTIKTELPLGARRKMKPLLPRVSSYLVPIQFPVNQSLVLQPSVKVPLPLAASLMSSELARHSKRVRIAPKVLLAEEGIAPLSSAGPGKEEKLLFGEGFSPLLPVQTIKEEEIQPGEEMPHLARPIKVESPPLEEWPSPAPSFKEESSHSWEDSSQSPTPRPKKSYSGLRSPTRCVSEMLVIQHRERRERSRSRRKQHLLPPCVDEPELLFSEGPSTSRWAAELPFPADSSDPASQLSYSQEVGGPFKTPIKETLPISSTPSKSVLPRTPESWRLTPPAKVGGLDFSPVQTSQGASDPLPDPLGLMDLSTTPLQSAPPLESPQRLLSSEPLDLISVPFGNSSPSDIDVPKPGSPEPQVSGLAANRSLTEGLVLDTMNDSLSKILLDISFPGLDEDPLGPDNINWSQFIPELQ

[2] = target: T2, Forkhead box protein M1 (Homo sapiens) (UniProt Q08050); test: Inhibition of FOXM1 transcriptional activity in human MDA-MB-231 cells at 40 uM after 12 hrs by luciferase reporter gene assay; format: cell-based
T2 sequence (whole entry): T1 sequence (Q08050 whole entry)
How it was run: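 MDA-MB-231 cells were transiently transfected with equal amounts of 6x-FOXM1 firefly luciferase reporter and empty pGL4.10 backbone. After 24 h, cells were drug-treated for 12 h, PBS-washed and lysed in reporter lysis buffer. Firefly luciferase activity was read on equal total protein per lysate, in triplicate, with significance by one-way ANOVA.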

MDA-MB-231 [3] = test: Downregulation of SP1 expression in human MDA-MB-231 cells at 80 uM after 24 hrs by Western blot analysis; format: functional, cell-based; how it was run: as §1
MDA-MB-231 [4] = test: Effect on SP1 expression in human MDA-MB-231 cells at 80 uM after 24 hrs by Western blot analysis; format: functional, cell-based; how it was run: as §1

Row | SMILES | inhibition at 40 µM [1] [%] | other results
1 | O=C1NC(=O)/C(=C/c2ccc(OCc3ccc([N+](=O)[O-])cc3)c([N+](=O)[O-])c2)S1 | 80 | –
2 | O=C1NC(=O)/C(=C/c2ccc(OCc3ccc(C(F)(F)F)cc3)cc2)S1 | > 90 | –
3 | Cc1c(C)c2c(c(C)c1O)CCC(C)(COc1ccc(CC3SC(=O)NC3=O)cc1)O2 (stereo unspecified) [TROGLITAZONE] | 80 | IC50 (Forkhead box protein M1): 122 µM; Ki (Forkhead box protein M1): 0.052 µM; inhibition [2]: Active; inhibition (MDA-MB-231 [3]): Active
4 | O=C1NC(=O)/C(=C/c2ccc(OCc3ccc([N+](=O)[O-])cc3)cc2)S1 | 80 | –
5 | COc1cc(/C=C2\SC(=O)NC2=O)ccc1OCc1ccc(C(F)(F)F)cc1 | > 90 | Activity (MDA-MB-231 [4]): inactive
6 | COC(=O)c1ccc(COc2ccc(/C=C3\SC(=O)NC3=O)cc2OC)cc1 | 80 | –
7 | Nc1c(C(=O)Nc2ccc(F)cc2)sc2nc(-c3cccs3)cc(C(F)(F)F)c12 | 80 | –
8 | COC(=O)c1ccc(COc2ccc(/C=C3\SC(=O)NC3=O)cc2[N+](=O)[O-])cc1 | 80 | –
9 | COc1ccc(/C=C2\SC(=O)NC2=O)cc1OCc1ccc(C(F)(F)F)cc1 | 80 | –
10 | COc1ccc(/C=C2\SC(=O)NC2=O)cc1OCc1ccc([N+](=O)[O-])cc1 | > 90 | –
11 | COc1cc(/C=C2\SC(=O)NC2=O)ccc1OCc1ccc([N+](=O)[O-])cc1 | 80 | –
